Source: ChEMBL document CHEMBL4393694, “A multifunctional therapeutic approach: Synthesis, biological evaluation, crystal structure and molecular docking of diversified 1H-pyrazolo[3,4-b]pyridine derivatives against Alzheimer's disease” (Eur J Med Chem, 2019)
Activity calls are given as the source filed them. No cut-off for these calls is given here.

Assays:
[1] = Inhibition of Cu2+ induced amyloid beta (1 to 42) aggregation at 25 uM incubated for 24 hrs by Thioflavin T based fluorometric assay relative to control
Method in brief: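 Aβ1-42 was pretreated with HFIP, dried to a film, and held as a 5 mM DMSO stock. It was diluted in HEPES pH 6.6 with 150 μM NaCl, then incubated at 100 μM final with or without Cu2+ (100 μM final) for 48 h at 37 °C. Compounds were added at 25 μM final for 24 h at 37 °C. Samples (20 μL) were diluted to 200 μL glycine–NaOH (50 mM, pH 8.0) containing 5 μM ThT before reading fluorescence.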

Acetylcholinesterase = Acetylcholinesterase (Electrophorus electricus, UniProt O42275); experiment: Inhibition of electric eel AChE using acetylthiocholine iodide as substrate preincubated for 5 mins followed by substrate addition measured after 5 mins by Ellman's method
Cholinesterase = Cholinesterase (Equus caballus, UniProt P81908); experiment: Inhibition of equine serum BuChE using butyrylthiocholine iodide as substrate pretreated for 5 mins followed by substrate addition measured after 5 mins by Ellman's method
Method in brief: (§1)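 Ellman assay in phosphate buffer pH 8.0. AChE (0.22 U/mL) or BuChE (0.06 U/mL) preincubated 5 min with inhibitor (0.01–100 μM final). DTNB then added, and the reaction started with ATC or BTC (0.075 M solution). IC50 reported as mean ± SD. Selectivity is IC50(BuChE)/IC50(AChE).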

[2] = Selectivity index, ratio of IC50 for equine serum BChE to IC50 for electric eel AChE
Method in brief: as §1, with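 “solution). Absorbance read at 412 nm, 25 °C, 5 min after substrate.” for “solution).”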

[3] = target: Acetylcholinesterase (Electrophorus electricus) (UniProt O42275); experiment: Mixed-type inhibition of electric eel AChE assessed as decreased Vmax with higher Km using varying levels of acetylthiocholine iodide as substrate pretreated for 5 mins followed by substrate addition by Lineweaver-Burk plot analysis
Method in brief: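 AChE kinetics by Ellman's method, with substrate varied at comparatively low concentrations. Inhibitor tested at 10, 20 and 40 nM. Inhibition type assigned from Lineweaver–Burk plots of 1/velocity versus 1/substrate.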

[4] = target: T1, Amyloid-beta precursor protein (Homo sapiens, UniProt P05067); experiment: Inhibition of self-mediated amyloid beta (1 to 42) (unknown origin) aggregation at 25 uM incubated for 48 hrs by thioflavin-T fluorescence assay relative to control
Method in brief: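 HFIP-pretreated Aβ1-42 taken up in DMSO (5 mM stock), diluted in 50 mM phosphate pH 7.4 (100 μM final). Incubated 48 h at 37 °C with or without compound at 25 μM. Samples diluted to 200 μl with 50 mM glycine-NaOH pH 8.0 and read by ThT fluorescence. Percent inhibition reported as mean ± SD.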

[5] = target: T1, Amyloid-beta precursor protein; experiment: Disaggregation of self-induced amyloid beta (1 to 42) (unknown origin) preformed fibrils measured after 24 hrs by ThT fluorescence assay relative to control
Method in brief: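 HFIP-pretreated Aβ1-42 taken up in DMSO (5 mM stock), diluted in 50 mM phosphate pH 7.4 (100 μM final). Peptide incubated 48 h at 37 °C, then compound or buffer added and incubated a further 24 h at 37 °C. Samples diluted to 200 μl with 50 mM glycine-NaOH pH 8.0 and read by ThT fluorescence. Peptide-free blanks run in parallel.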

[6] = target: T1, Amyloid-beta precursor protein; experiment: Inhibition of self-mediated amyloid beta (1 to 42) (unknown origin) aggregation incubated for 48 hrs by thioflavin-T fluorescence assay
Method in brief: (§2)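 HFIP-pretreated Aβ1-42 from a DMSO stock was diluted in phosphate buffer (50 mM, pH 7.4). Peptide was incubated with or without inhibitor at 10, 15, 20 or 25 μM for 48 h at 37 °C. Samples were diluted to 200 μL with glycine–NaOH (50 mM, pH 8.0) and fibrils read by ThT fluorescence. Blanks lacking Aβ were run. IC50 was derived from the four concentrations.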

[7] = target: T1, Amyloid-beta precursor protein; experiment: Inhibition of self-mediated amyloid beta (1 to 42) (unknown origin) fibril formation assessed as appearance of sparse fibrils at 25 uM after 48 hrs by transmission electron microscopic analysis
[8] = target: T1, Amyloid-beta precursor protein; experiment: Inhibition of self-mediated amyloid beta (1 to 42) (unknown origin) aggregation at 10 uM incubated for 48 hrs by thioflavin-T fluorescence assay relative to control; method in brief: as §2
[9] = target: T1, Amyloid-beta precursor protein; experiment: Inhibition of self-mediated amyloid beta (1 to 42) (unknown origin) aggregation at 15 uM incubated for 48 hrs by thioflavin-T fluorescence assay relative to control; method in brief: as §2
[10] = target: T1, Amyloid-beta precursor protein; experiment: Inhibition of self-mediated amyloid beta (1 to 42) (unknown origin) aggregation at 20 uM incubated for 48 hrs by thioflavin-T fluorescence assay relative to control; method in brief: as §2
[11] = Inhibition of Cu2+ induced amyloid beta (1 to 42) aggregation assessed as fluorescence intensity at 25 uM incubated for 24 hrs by Thioflavin T based fluorometric assay (reference value: 606.64 +/- 36.11 a.u.)
[12] = Antioxidant activity assessed as AAPH-induced radical scavenging activity by measuring trolox equivalents for oxygen radical absorbance capacity measured up to 80 mins by ORAC-FL assay; assay type: functional
Method in brief: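 Fluorescein (70 nM final) with test compound at eight concentrations (1–8 μM) in 75 mM phosphate buffer pH 7.4, preincubated 15 min at 37 °C. AAPH (12 mM final) then added and fluorescence read (ex 485/em 520 nm) for 80 min. Net AUC over blank regressed against concentration and converted to Trolox equivalents by standard curve (Trolox = 1). At least three runs.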

[13] = Metal chelating activity assessed as compound-Fe2+ complex formation at 30 uM after 30 mins by UV-visible spectrophotometric analysis
Method in brief: (§3)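 UV absorption spectra (200–500 nm) were recorded over 30 min for compound (30 μM final) alone or with CuSO4 or FeSO4 (30 μM final). The medium was 20% (v/v) ethanol/buffer: 150 mM NaCl, 20 mM HEPES, pH 7.4.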

[14] = Metal chelating activity assessed as compound-Cu2+ complex formation at 30 uM after 30 mins by UV-visible spectrophotometric analysis; method in brief: as §3

T1 sequence (P05067 whole entry): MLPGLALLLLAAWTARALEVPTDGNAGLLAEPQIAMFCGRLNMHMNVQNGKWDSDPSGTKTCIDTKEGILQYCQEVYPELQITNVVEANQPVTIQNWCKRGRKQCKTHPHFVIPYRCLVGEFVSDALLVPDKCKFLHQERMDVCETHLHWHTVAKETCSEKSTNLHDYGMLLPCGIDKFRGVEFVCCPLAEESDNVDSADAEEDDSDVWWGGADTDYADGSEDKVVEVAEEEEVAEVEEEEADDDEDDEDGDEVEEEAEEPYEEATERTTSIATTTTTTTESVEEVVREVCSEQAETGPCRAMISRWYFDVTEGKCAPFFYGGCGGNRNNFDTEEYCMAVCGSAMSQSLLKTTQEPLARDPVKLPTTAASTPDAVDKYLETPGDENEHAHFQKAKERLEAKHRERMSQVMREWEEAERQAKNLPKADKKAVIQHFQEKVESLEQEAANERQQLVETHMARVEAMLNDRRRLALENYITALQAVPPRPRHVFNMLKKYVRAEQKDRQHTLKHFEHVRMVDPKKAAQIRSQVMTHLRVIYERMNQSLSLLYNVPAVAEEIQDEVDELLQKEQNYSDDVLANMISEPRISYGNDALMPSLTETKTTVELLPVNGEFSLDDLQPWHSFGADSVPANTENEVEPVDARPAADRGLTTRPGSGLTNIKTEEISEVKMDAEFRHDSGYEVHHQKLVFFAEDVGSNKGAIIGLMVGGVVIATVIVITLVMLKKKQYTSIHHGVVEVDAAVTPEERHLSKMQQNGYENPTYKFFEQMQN
Cholinesterase, sequence (P81908 whole entry): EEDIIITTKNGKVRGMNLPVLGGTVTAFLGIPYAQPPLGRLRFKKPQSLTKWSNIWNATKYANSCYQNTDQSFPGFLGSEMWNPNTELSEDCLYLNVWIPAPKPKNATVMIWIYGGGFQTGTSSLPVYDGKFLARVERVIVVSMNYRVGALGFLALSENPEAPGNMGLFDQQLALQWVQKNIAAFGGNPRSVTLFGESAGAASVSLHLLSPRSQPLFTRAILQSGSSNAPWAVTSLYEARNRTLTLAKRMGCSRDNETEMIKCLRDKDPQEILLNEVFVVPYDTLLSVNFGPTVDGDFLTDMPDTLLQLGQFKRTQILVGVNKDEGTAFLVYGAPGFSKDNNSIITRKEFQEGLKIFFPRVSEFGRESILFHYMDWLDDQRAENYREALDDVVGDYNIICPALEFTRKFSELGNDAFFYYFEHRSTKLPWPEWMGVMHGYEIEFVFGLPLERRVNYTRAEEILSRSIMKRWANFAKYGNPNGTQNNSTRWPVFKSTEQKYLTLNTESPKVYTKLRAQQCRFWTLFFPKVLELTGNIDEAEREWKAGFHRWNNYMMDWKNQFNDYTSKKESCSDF
Acetylcholinesterase, sequence (O42275 whole entry): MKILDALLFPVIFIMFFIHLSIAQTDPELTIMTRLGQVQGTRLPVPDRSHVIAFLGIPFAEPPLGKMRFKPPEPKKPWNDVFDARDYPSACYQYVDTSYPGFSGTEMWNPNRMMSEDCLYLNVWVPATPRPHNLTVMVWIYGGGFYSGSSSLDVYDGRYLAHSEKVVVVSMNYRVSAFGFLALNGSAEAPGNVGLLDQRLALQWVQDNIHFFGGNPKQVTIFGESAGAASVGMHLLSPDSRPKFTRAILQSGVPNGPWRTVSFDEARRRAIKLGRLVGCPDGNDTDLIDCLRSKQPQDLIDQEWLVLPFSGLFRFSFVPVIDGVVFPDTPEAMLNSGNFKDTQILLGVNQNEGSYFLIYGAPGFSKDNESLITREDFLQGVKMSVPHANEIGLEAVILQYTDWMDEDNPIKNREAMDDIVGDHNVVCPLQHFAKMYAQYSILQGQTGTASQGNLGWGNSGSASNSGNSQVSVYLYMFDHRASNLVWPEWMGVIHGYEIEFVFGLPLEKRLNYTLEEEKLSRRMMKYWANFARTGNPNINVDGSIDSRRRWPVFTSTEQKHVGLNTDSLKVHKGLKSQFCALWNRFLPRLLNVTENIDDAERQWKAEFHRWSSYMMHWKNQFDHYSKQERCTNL
Acetylcholinesterase (Electrophorus electricus), sequence (O42275 24-633 limits assumed): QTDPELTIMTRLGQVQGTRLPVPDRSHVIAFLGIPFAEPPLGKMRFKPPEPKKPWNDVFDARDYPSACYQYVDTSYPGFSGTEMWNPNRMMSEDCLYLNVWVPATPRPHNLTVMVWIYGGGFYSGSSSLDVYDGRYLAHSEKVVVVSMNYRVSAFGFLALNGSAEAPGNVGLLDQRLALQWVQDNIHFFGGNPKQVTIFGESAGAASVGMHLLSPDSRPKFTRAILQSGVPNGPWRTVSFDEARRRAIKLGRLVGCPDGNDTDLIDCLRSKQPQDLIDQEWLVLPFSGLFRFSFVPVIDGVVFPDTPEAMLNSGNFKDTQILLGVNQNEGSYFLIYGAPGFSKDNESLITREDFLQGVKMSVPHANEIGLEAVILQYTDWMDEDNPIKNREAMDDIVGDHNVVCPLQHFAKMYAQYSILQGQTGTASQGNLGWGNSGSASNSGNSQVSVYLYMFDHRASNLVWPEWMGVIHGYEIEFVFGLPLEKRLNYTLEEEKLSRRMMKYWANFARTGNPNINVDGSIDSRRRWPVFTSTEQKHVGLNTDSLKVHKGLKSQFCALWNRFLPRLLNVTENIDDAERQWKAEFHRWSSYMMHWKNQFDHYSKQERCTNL

SMILES	inhibition [1] [%]	IC50 (Acetylcholinesterase) [µM]	IC50 (Cholinesterase) [µM]	Ratio IC50 [2]	inhibition [3]	inhibition [4] [%]	Activity [5] [%]	IC50 [6] [µM]	inhibition [7]	inhibition [8] [%]	inhibition [9] [%]	inhibition [10] [%]	Flu intensity [11] [a.u.]	Activity [12] [µMequiv/µM]	Activity [13]	Activity [14]
O=C(CN1CCN(CC(=O)Nc2n[nH]c3ncccc23)CC1)Nc1n[nH]c2ncccc12	58.8	0.045	> 100	> 2220	Active	79.5	53.8	17.9	Active	3.9	39.9	58	250	0.283	Active	Active
COc1cc(/C=C/C(=O)CC(=O)/C=C/c2ccc(O)c(OC)c2)ccc1O	45.2	–	–	–	–	–	–	–	Active	–	–	–	333	–	–	–
N#Cc1cccnc1N1CCN(CC(=O)Nc2n[nH]c3ncccc23)CC1	–	> 100	> 100	–	–	40	–	–	–	–	–	–	–	0.163	–	–
O=C(CN1CCN(c2ccnc3cc(Cl)ccc23)CC1)Nc1n[nH]c2ncccc12	–	0.012	> 100	> 8330	–	23.6	–	–	–	–	–	–	–	0.286	–	–
O=C(CN1CCOCC1)Nc1n[nH]c2ncccc12	–	0.113	> 100	> 885	–	74.6	47.4	–	–	–	–	–	–	0.192	–	–
CCOC(=O)c1cnc2ccccc2c1N1CCN(CC(=O)Nc2n[nH]c3ncccc23)CC1	57	> 100	> 100	–	–	81.7	61.6	15.7	Active	28.6	43.8	84.1	261	0.274	Active	Active
CCOC(=O)c1cnc2ccc(C)cc2c1N1CCN(CC(=O)Nc2n[nH]c3ncccc23)CC1	–	> 100	> 100	–	–	69.3	52.1	–	–	–	–	–	–	0.271	–	–
O=C(CN1CCCCC1)Nc1n[nH]c2ncccc12	–	0.0048	> 100	> 20800	–	50.6	–	–	–	–	–	–	–	0.65	–	–
Cc1cc(N2CCN(CC(=O)Nc3n[nH]c4ncccc34)CC2)n2ncnc2n1	–	0.022	> 100	> 4550	–	43.4	–	–	–	–	–	–	–	0.216	–	–
CN1CCN(CC(=O)Nc2n[nH]c3ncccc23)CC1	–	0.0049	> 100	> 20400	–	50.9	–	–	–	–	–	–	–	0.362	–	–
